Source: PubChem BioAssay
Sampled rows, rich in hits. Any-hit rate of the full collection: about 0.94%.
NPR2 activator: GC-B (human) receptor activation; HEK293-GC-B cells, CNP EC30, cGMP TR-FRET; 0% at EC30 CNP, 100% saturating CNP; P20594; activation, % at 10 µM; hit rate 0.11% among 370,000;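 active = activation at 10 µM reaching about 35% in either raw or pattern-adjusted values, limit read from the data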
Target sequence (P20594 whole entry, looked up): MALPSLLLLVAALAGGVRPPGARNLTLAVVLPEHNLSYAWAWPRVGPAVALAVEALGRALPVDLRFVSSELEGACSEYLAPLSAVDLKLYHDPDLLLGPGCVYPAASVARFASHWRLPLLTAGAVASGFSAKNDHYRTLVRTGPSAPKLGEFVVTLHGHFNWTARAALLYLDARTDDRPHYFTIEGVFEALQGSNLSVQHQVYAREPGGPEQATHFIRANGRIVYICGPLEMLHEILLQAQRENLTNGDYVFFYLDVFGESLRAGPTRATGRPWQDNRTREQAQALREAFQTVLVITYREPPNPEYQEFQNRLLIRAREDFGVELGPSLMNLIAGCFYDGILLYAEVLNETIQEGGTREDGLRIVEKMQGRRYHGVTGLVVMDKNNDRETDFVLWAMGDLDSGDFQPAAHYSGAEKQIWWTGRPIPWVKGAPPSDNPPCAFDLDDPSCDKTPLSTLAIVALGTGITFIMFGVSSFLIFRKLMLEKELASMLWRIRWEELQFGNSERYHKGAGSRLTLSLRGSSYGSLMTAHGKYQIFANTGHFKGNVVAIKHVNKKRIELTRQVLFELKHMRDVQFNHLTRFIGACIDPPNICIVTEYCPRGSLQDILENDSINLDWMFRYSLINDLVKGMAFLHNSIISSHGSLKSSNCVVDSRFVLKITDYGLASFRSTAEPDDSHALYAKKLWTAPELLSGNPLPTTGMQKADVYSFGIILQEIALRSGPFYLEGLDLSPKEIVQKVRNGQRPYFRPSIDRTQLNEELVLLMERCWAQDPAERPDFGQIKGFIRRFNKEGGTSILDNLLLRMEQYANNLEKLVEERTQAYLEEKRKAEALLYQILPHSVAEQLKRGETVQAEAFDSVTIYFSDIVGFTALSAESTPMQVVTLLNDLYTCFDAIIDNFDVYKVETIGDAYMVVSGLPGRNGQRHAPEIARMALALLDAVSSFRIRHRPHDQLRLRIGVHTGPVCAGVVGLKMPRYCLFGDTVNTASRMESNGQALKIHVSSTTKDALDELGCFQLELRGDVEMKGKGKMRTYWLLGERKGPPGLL
GalR3 antagonist: blocks the human galanin receptor 3 | O60755 | HEK293 GalR3-CNG cAMP membrane potential fluorescence; galR3 body fused to GalR1 C-terminus | inhibition, % at 3 µM | hit rate 0.44% among 360,000 | AID 651719;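 active = inhibition above the screen-wide average plus 3 SD, cut at about 13% in these data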;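 note: forskolin and galanin both at EC90 stimulate the cells; cAMP rise reported by CNG channel membrane potential dye signal; 0% = forskolin plus galanin with DMSO and 100% = forskolin alone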
NPR1 activator: GC-A (human) enzyme activation | P16066 | HEK293 GC-A cells, cGMP TR-FRET, EC30 ANP; 0% at EC30 ANP, 100% saturating ANP | activation, % at 10 µM | hit rate 0.14% among 370,000 | AID 1671463; in the data active = activation above about 40%
Arrestin-AP2 inh: inhibitors of human beta-arrestin and AP2 interaction | AID 504490 | FITC-arrestin peptide / GST-AP2 beads, flow cytometry; AP2 beta2 appendage carries R879A mutation | hit rate 0.31% among 340,000 | inhibition, % at 10 µM;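 active = inhibition above a set limit, near 3 SD of compounds lacking own fluorescence, cut at about 54% in these data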;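 note: plate controls were DMSO wells for no effect and 5 µM unlabelled arrestin peptide for full effect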
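Measured by: flow cytometry, FL1 (488/535 nm); Material: AP2 appendage R879A on GSH beads; Evaluation: percent response; Timing: pre-incubation 12 min, peptide binding 1 h, room temperature; Also added: 50 nM FITC-arrestin peptide; Medium: PBS with 0.05% Tween 20 and 0.1% BSA.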
Arr-AP2 CP1: blocks beta-arrestin peptide binding to human AP2; shares compounds with Arrestin-AP2 inh; GST-AP2 beads, FITC arrestin peptide binding, flow cytometry; GST-fused beta2-adaptin appendage, R879A mutant; inhibition, % at 10 µM; hit rate 2% among 1,300; AID 504908;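 active = inhibition above a set limit, roughly 3 SD of non-fluorescent compound noise, cut at about 38% in these data; inactive = inhibition at or below that limit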;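 note: loss of bead fluorescence from 50 nM FITC arrestin peptide bound to appendage; 0% = negative control wells and 100% = excess unlabelled arrestin peptide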
GST-FITC bead: GST-GSH bead binding interference, counter-screen; inhibition, % at 10 µM; hit rate 2% among 1,300; shares compounds with Arrestin-AP2 inh; AID 588338; GST-fluorescein binding to GSH beads, fluorescence;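 active = inhibition above 50%, about 3 SD of the inhibition seen with non-fluorescent compounds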;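 note: fluorescein maleimide labelled GST captured on 4 micron glutathione beads; higher means more loss of bead fluorescence from quenching or blocked binding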
Starred values were filed as active, the others as inactive; . = not tested or not shown.

SMILES	NPR2 activator	GalR3 antagonist	NPR1 activator	Arrestin-AP2 inh	Arr-AP2 CP1	GST-FITC bead
CC(C)Cn1c(N)c(C(=O)COC(=O)c2cccn2C)c(=O)n(C)c1=O	-0.8	-2.6	-1.5	31.2	-6.8	-1.9
Cc1cc(NC(=O)c2c(F)cccc2F)n(-c2nc3ccccc3[nH]2)n1	12.2	-6.7	10.6	13.5	10.6	-4.0
Cc1cc(C)c(C)c(S(=O)(=O)N2CCN(C(=O)C3CSC4(C)CCC(=O)N34)CC2)c1C (centres undefined)	.	.	.	-0.2	.	.
COc1cc2c(cc1NC(=O)COC(=O)c1ccc(C(C)(C)C)cc1)oc1ccccc12	4.0	-1.1	7.0	-1.3	-0.2	-0.5
COc1cc2c(cc1NC(=O)CN(C)Cc1ccc(OC)c(OC)c1)oc1ccccc12	13.2	-1.8	11.2	18.1	0.0	-10.5
CC(C)Cn1c(N)c(C(=O)COC(=O)c2ccccc2F)c(=O)n(C)c1=O	4.3	-8.3	3.7	3.6	-1.1	0.3
COc1c(O)cc2c(c1O)[C@@H]1O[C@H](CO)[C@@H](O)[C@H](O)C1OC2=O (some centres undefined)	4.0	12.8*	3.3	-2.4	.	.
COc1cc2c(cc1OC)[C@@]1(c3ccccc3)CCCC[C@H]1[C@@H]2NC(=O)C(F)(F)F	-9.8	-0.2	-0.8	.	.	.
COc1cc(Cl)c(C)cc1NC(=O)COC(=O)c1ccc(CN2CCCC2=O)cc1	-1.0	2.2	2.8	65.2*	-0.8	1.3
COc1ccc(CN2CC(=O)N(c3cccc(Cl)c3)C2=S)cc1OC	2.5	-8.0	43.8*	30.1	.	.
COc1ccc(NC(=O)Nc2cnccn2)cc1	-7.7	2.9	-2.6	-15.9	8.7	2.7
COc1cc2c(cc1NC(=O)CSc1cccc[n+]1[O-])oc1ccccc12	-9.4	-3.1	-2.0	56.2*	0.3	0.3
O=C(Nc1ccc(OCC(F)(F)C(F)F)c(C(F)(F)F)c1)c1ccccc1	1.6	-2.6	4.2	39.5	.	.
C/C(=N\NC(=O)Nc1ccccc1)c1ccc2ccccc2c1	-0.1	-7.5	-2.6	92.7*	-5.9	-1.1
Cc1ccc(S(=O)(=O)Cn2nnnc2C(CC(C)C)N2CCN(c3ccccc3)CC2)cc1 (centres undefined)	-0.1	-3.3	5.2	30.3	.	.
CN(CC(=O)NCCc1ccc(S(N)(=O)=O)cc1)S(=O)(=O)c1cccc2nsnc12	0.9	-6.5	0.7	80.5*	-1.4	-9.8
COc1ccc(C2CC(=O)C(c3ccc(C(C)=O)cc3)=CN2Cc2ccccc2)cc1 (centres undefined)	1.9	-8.4	-3.7	.	.	.
CC(C)Cn1c(N)c(C(=O)COC(=O)c2c(F)cccc2F)c(=O)n(C)c1=O	-3.5	-7.7	2.9	-22.1	.	.
Brc1ccc(CN2CCN(c3ncc(Cc4ccccc4)cn3)CC2)cc1	8.6	-9.2	-0.6	.	.	.
Cn1c(N/N=C2\CCCc3ccccc32)nc2c1c(=O)n(Cc1ccccc1)c(=O)n2C	21.1	-3.4	12.4	-8.8	.	.
COc1ccccc1NS(=O)(=O)c1cc(NC(=O)c2sc3cc(Cl)ccc3c2Cl)ccc1C	2.3	3.3	-3.0	104.7*	3.2	3.6
Cc1ccc(SCC(=O)NC(=O)NC2CCCC2)c(C)c1	-4.2	3.1	0.0	63.7*	-4.4	-5.5
N#Cc1cn(-c2ccccc2)nc1C(=O)c1ccccc1	1.5	-4.7	0.2	83.0*	-1.9	-8.5
COC(=O)C[C@@H]1CC[C@H]2[C@@H](COc3ccc(NC(=O)Nc4cccc(F)c4)cc3C(=O)N2C)O1	-3.0	.	2.9	.	.	.
Cc1cccc2sc(NC(=O)CN(C)S(=O)(=O)c3ccc(Br)s3)nc12	-0.4	0.1	13.6	1.1	.	.
SMILES	NPR2 activator	GalR3 antagonist	NPR1 activator	Arrestin-AP2 inh	Arr-AP2 CP1	GST-FITC bead
CC(c1ccccc1)n1c(Cn2ncc3ccccc3c2=O)n[nH]c1=S (centres undefined)	6.2	-1.9	3.2	54.4*	-11.1	-2.9
CCn1c(=O)n(CC(=O)Nc2ccc(F)cc2)c(=O)c2ccccc21	2.1	2.2	1.4	12.4	-1.5	-10.0
O=C1CC(N2CCOCC2)=NC(=O)N1c1ccc(Br)cc1	-3.3	.	1.9	.	.	.
CC(=O)Nc1ccc(C(=O)COC(=O)c2cc(C)oc2C)c(F)c1	-2.2	-6.2	-2.8	72.4*	-0.3	-1.6
O=C(O)c1ccc(C2NCC(c3ccccc3Cl)c3c2[nH]c2ccccc32)cc1 (centres undefined)	0.0	4.5	54.0*	1.3	.	.
Cc1ccc(C2C(C#N)=C(N)Oc3cc(N)ccc32)cc1 (centres undefined)	3.5	1.1	25.3	0.8	.	.
COc1cc2c(cc1NC(=O)Nc1ccccc1)oc1ccccc12	-10.2	-5.1	-3.6	-3.5	4.8	-1.4
CC12CCC(=O)N1C(C(=O)N1CCN(S(=O)(=O)c3cccc(C(F)(F)F)c3)CC1)CS2 (centres undefined)	6.3	-3.7	-1.0	56.5*	-0.5	-3.8
COc1cc(/C(C)=N\NC(N)=S)cc(OC)c1OC	2.8	2.8	-3.3	0.6	.	.
Cc1c(NS(=O)(=O)c2cccc(C(=O)NCc3ccco3)c2)c(=O)n(-c2ccccc2)n1C	-0.2	-6.3	1.3	95.0*	5.6	-9.2
CCn1ccc(=N)cc1	-5.9	6.5	2.9	-2.8	.	.
COC(=O)[C@]12C[C@H](CC(=O)NCC34CC5CC(CC(C5)C3)C4)C(=O)N(Cc3cccc4ccccc34)C1=C[C@H](COCc1ccccc1)O[C@@H]2C	3.4	.	1.7	.	.	.
CC(C)(C)c1ccc(OCCCC(=O)NNC(=O)c2ccccc2O)cc1	2.8	-6.0	-1.6	-7.1	.	.
O=S(=O)(c1cccc(-c2cn3cccnc3n2)c1)N1CCOCC1	0.1	-4.3	6.0	2.3	.	.
CC1(C)CC2(CCCN(C(=S)Nc3ccccc3)C2)CCO1 (centres undefined)	0.4	0.6	3.5	10.5	.	.
CC(C)Cn1c(N)c(C(=O)COC(=O)c2ccccc2C(=O)c2ccccc2)c(=O)n(C)c1=O	0.4	-5.7	-3.2	7.5	.	.
COc1ccccc1Nc1nc2c(C)cccc2cc1C#N	-10.3	-6.3	-6.6	57.4*	-2.9	9.2
Cc1cc(-c2cc(NC(=O)Cc3c[nH]c4ccccc34)ccc2Nc2cccnc2)ccc1F	-7.0	-7.2	2.1	.	.	.
COC(=O)C1=C(C(C)=O)C(c2ccc(C(=O)OC)cc2)n2nnnc2N1 (centres undefined)	-0.6	1.7	0.2	99.7*	4.5	-5.0
Nc1ccc2c(C(F)(F)F)cc(C(F)(F)F)nc2n1	0.1	1.9	1.4	55.9*	-3.4	-6.0
Nc1[nH]c(C(=O)c2ccccc2)c(-c2cccnc2)c1C(=O)c1ccccc1	-7.5	-6.1	-2.7	.	.	.
COc1cc2c(cc1NC(=O)Cc1ccc(C)cc1)oc1ccccc12	3.8	-2.6	-9.4	4.6	3.9	-2.8
O=C(NC1CCCCC1)N(Cc1cc2cc3c(cc2[nH]c1=O)OCCO3)CC1CCCO1 (centres undefined)	4.9	-3.4	5.8	-1.6	-8.9	-1.1
CCn1c2c(n(C(C)=O)c1=O)C=C(C(=O)N1CCCC1)C(C)C(c1ccccc1)=C2 (centres undefined)	-0.6	-2.2	1.6	.	.	.
